ChEMBL document CHEMBL5715946 (Chem Biol, 2010)
Activity calls are given as the source filed them. The calls are words filed in the database; no cut-off is given here.

Tests used:
Cardiac muscle cell [1] = assay: Cytoprotective activity against DOX-induced neonatal Wistar rat cardiomyocyte death assessed as increase in cell viability at 4.6 to 370 nM preincubated for 3 hrs followed by DOX addition and measured after 18 hrs by WST-8 assay; format: functional, cell-based; details: dose 4.6-370 nM, time 21.0 hrs
In short: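 Neonatal rat cardiomyocytes, isolated by proteinase digestion and preplating, pretreated with samples for 3 hr in serum-free medium, then exposed to 200 nM doxorubicin for 18 hr. Viability by WST-8. Mean ± SD, n = 6.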

[2] = Upregulation of UDP glucuronosyltransferase, exon 1 gene expression in serum-deprived neonatal Wistar rat cardiomyocyte at 0.37 uM incubated for 21 hrs by microarray analysis relative to control; format: functional, Cardiac muscle cell
In short: (§1)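 Primary neonatal rat cardiomyocytes cultured with or without 0.37 μM compound in serum-free medium for 21 hr. Total RNA profiled on the rat genome U34A GeneChip array (about 7000 known genes).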

[3] = Reduction in MIF expression in MIF siRNA transfected rat H9c2 cell culture medium at 3 uM measured after 24 hrs ELISA relative to control; format: functional; design: scale not given: the % may be the effect or the level left
In short: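 H9c2 cells transfected with 100 nM rat MIF siRNA or negative-control siRNA using Oligofectamine in Opti-MEM, then treated with 3 μM compound for 24 hr. MIF mRNA by real-time qPCR; MIF protein in cell lysate and medium by ELISA. Mean ± SD, n = 3.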

[4] = Upregulation of bilirubin-specific UDP glucuronosyltransferase gene expression in serum-deprived neonatal Wistar rat cardiomyocyte at 0.37 uM incubated for 21 hrs by microarray analysis relative to control; format: functional, Cardiac muscle cell; in short: as §1
[5] = system: Antioxidant response element; assay: Induction of ARE activity in serum-deprived neonatal Wistar rat cardiomyocytes assessed as increase in HO-1 expression up to 400 nM measured after 24 hrs by Western blot analysis; format: cell-based; details: Cardiomyocyte
In short: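 Neonatal rat cardiomyocytes exposed to samples or vehicle in M-199 with 1% penicillin-streptomycin, no serum, for 24 hr. GST Ya and HO-1 mRNA measured by real-time qPCR (mean ± SD, n = 3); protein by western blot with β-actin as control.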

Homo sapiens = species: Homo sapiens; assay: Binding affinity to BTZO-12 sensor chip immobilized recombinant human N-terminal His-tagged MIF C59S mutant expressed in Escherichia coli BL21 (DE3) by SPR analysis
In short: (§2)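 Sensor chip carrying immobilized BTZO-12; MIF (wild type or point mutants) passed over it and specific binding monitored by surface plasmon resonance.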

[6] = system: Antioxidant response element; assay: Induction of ARE-mediated HO-1 mRNA expression in MIF siRNA transfected rat H9c2 cells at 3 uM measured after 24 hrs by RT-qPCR analysis; format: cell-based
In short: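 H9c2 cells transfected with MIF siRNA or control siRNA (100 nM, Oligofectamine), then treated with 3 μM compound with or without 0.8 μM rMIF for 24 hr. GST Ya and HO-1 mRNA by real-time qPCR; mean ± SD, n = 3. MIF effect on drug efficacy tested by Aspin-Welch test.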

Cardiac muscle cell [7] = assay: Cytoprotective activity against serum deprivation-induced neonatal Wistar rat cardiomyocyte death assessed as suppression of internucleosomal cleavage of genomic DNA at 0.37 uM measured after 3 days by agarose gel electrophoresis; format: functional, cell-based; details: time 3.0 day
In short: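 Neonatal rat cardiomyocytes held with or without 0.37 μM compound in serum-free medium for 3 days. Genomic DNA then isolated and internucleosomal laddering examined by agarose gel electrophoresis.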

[8] = Upregulation of glutathione S-transferase Ya subunit gene expression in serum-deprived neonatal Wistar rat cardiomyocyte at 0.37 uM incubated for 21 hrs by microarray analysis relative to control; format: functional, Cardiac muscle cell
In short: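 Primary neonatal rat cardiomyocytes, isolated by proteinase digestion with preplating to deplete nonmyocytes, cultured in serum-free medium with or without 0.37 μM compound for 21 hr. Total RNA was recovered and global expression profiled on an Affymetrix GeneChip rat genome U34A array (about 7000 known genes). Change is relative to untreated cells.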

[9] = molecular target: T1, Macrophage migration inhibitory factor (Homo sapiens) (UniProt P14174); assay: Binding affinity to BTZO-12 sensor chip immobilized recombinant human N-terminal His-tagged MIF expressed in Escherichia coli BL21 (DE3) by SPR analysis; in short: as §2
T1 sequence (whole entry): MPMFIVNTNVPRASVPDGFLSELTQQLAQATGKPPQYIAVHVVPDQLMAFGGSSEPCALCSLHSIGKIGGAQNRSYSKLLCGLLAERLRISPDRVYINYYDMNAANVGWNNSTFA

Which Activity (Cardiac muscle cell [1]) does the source give for O=c1nc(-c2ccccn2)sc2ccccc12 [BTZO-1] here?
The Activity was “Active”.

And the “fold change (FC)” value [2]?
The value was 5.

And the Activity [3]?
Its Activity is ~75%.

What about the “fold change (FC)” value [4] of the same compound?
The value was 5.2.

What about the Activity [5] of the same compound?
The Activity was “Active”.

What about the Activity (Homo sapiens) of the same compound?
Its Activity is “Active”.

And the Activity [6]?
The Activity was “inactive”.

What about the Activity (Cardiac muscle cell [7]) of the same compound?
Its Activity is “Active”.

What about the “fold change (FC)” value [8] of the same compound?
The value was 12.

What about the Activity [9] of the same compound?
Its Activity is “Active”.
